In the EternaBench riboswitch data:

Tested on: MS2 coat protein
Test: apparent Kd, MS2 coat protein; higher = weaker binding; RNA-MaP array; FMN 200 µM where present
In short: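 The apparent Kd comes from binding curves fitted cluster by cluster, filtered, and summarised as a median. Those curves followed SNAP-549-labelled MS2 coat protein from 0.7 or 1.5 nM, doubling to 3 µM, on Illumina sequencing-chip clusters where stalled E. coli RNA polymerase had transcribed the designs, without and then with constant ligand. The buffer was 100 mM Tris-HCl pH 7.5, 80 mM KCl, 4 mM MgCl2, BSA, DTT, yeast tRNA and Tween-20, and green signal was normalised to red-channel RNA signal and control-cluster median Fmax.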

[1] = designed as: OFF switch for flavin mononucleotide, no ligand
[2] = ligand present: flavin mononucleotide, designed as: OFF switch for flavin mononucleotide
[3] = designed as: ON switch for flavin mononucleotide, no ligand
[4] = ligand present: flavin mononucleotide, designed as: ON switch for flavin mononucleotide

Sequence	apparent Kd [1] [nM]	apparent Kd [2] [nM]	apparent Kd [3] [nM]	apparent Kd [4] [nM]
UGGUGGAAGCAGGAUAUGCUUGUUUUAUUGAUUGCAGAAGGGCUAACAUGAGGAUCACCCAUGUAAGAGGUGUU	428	196		
AUACAUGAGGAUCACCCAUGUUACUGGGUCUAUAUAGAACGUAGAAGGAUGAUAUUAUAAAUAUCAUAGGAUAUACUAUAUUGU	32.7	32		
UGUUGGAGCAGAGGAUAUACAUGAGGAUCACCCAUGUAAUAAAGUGAAGCCUGGAAACAGGCAAUGUAGAAGGCUGCUCCGACA	10.1	73.6		
AUACGCUGAGGAUAUACCAAAACAACAACCUCGUGUAUAAUACAUGAGGAUCACCCAUGUAGAAGGCAGUAAAC	58.6	116		
UCGUUUUUUGAGGAUAUGCGACGUUCCUUCGUCGUAGAAGGCGAUACAUGAGGAUCACCCAUGUUUAUGGGCAU	108	138		
UGUACUAUAAGGUUAAUUGUAUAUUGAGAAGGCAUUCACAUGAGGAUCACCCAUGUAACAUGGGAUGAGGAUAUCAAUUUGUAC			197	33.4
GGAGCAACAUGAGGAUCACCCAUGUAGGAUAUCGCUAUUGUAAUCAUGAAACAUGAUUACAAUAGCGAGAAGGACAUAUGCUCC	6.02	9.16		
GAAUGUCGGGUAGGAUAUGACUUGCCACGGAGGUCAGAAGGGCCACGACAUGAGGAUCACCCAUGUACUGUAUUCCUUUUUCAA	25.3	98.1		
AAGUGUGCCUAGGAUAUGUUCGGCCAAGGUCAUACAGAAGGAGGCACAUGAGGAUCACCCAUGUAGUGUCCUAC	73.2	43.1		
GAUCCUUCUGUUAGGAUAUGCUUUGGGCUUCCGCAGCAGAAGGAACAUGAGGAUCACCCAUGUCCAAUGCCGUC	56.6	63.9		
CUCAGACAUGAGGAUCACCCAUGUCAGGAUAUCGUCUACCUGUGGAAACACAGGUAGACGAGAAGGGAUGUGUU	51.6	44.1		
AAGUAGGCAGGAUAUACAUGAGGAUCACCCAUGUGCCUAUACAAGGUAAUCUUGGGAGGUAGAAGGGCCUACAA	33.9	166		
UUAUCUAUGUAAGGAUAUCGAUGAUAUACGCAUCCGACAUGAGGAUCACCCAUGUUAUAUUUUGUCGAGAAGGUACAUUGUCGG			46.8	50.3
GUUGUGUCAGGAUAUACGUUUGUUUUUUUUUUUGUUGUUUAGUAGAAGGGACAUGAGGAUCACCCAUGUUUGUU	25.7	28.2		
UCACGGUAUGUAGGAUAUGCAUAGCAUUGCUAUGCAGAAGGACAUGAGGAUCACCCAUGUAUGUAUUCCAUACUAAUCCCGUGG	5.57	5.66		
ACAUGAGGAUCACCCAUGUUAAGCGAGGAUAUUUCACUGCACAUGAGGUUCGCCCAUGUCCUGCGGAAGAAGGUGCAAAUAAUU			48.1	23.4
ACUAGAUGAGGAUAUGCACAUUUUAGUGUUCCUCUAGAUUAACAUGAGGAUCACCCAUGUAGAAGGCGUCAAUU	45.7	64.8		
GCUGCGUACGUAGGAUAUACAUGAGGAUCACCCAUGUAACUCGGACUCUAAGCGGGUGCGCGCAUGUAGAAGGACGGGCGAGCC	33.3	57.2		
GAUAGGACAGAGAAGGUACGUGCUAGAGAUACUAGCAAAAUUACCUCACAUGAGGAUCACCCAUGUAAGGAUAUCUGUCCUAUC	4.82	5.54		
AAGUCAGCAGGAUAUGCGAUGUUGUGCUAGAUAGCGGGACCACAUGAGGAUCACCCAUGUAGAAGGGCUGGCUA	34	22.5		
UCCUGGCGAGGAUAUACAAUGUUUUUCACGUUUUGUUUCGAACAUGAGGAUCACCCAUGUAGAAGGUGCUACUG	53.2	44.7		
GGAUCGAUAGUGAGGAUAUACCACUGGAUACAGUGGUAGAAGGCACAUGAGGAUCACCCAUGUCCUAACGAUCC	20.6	99.4		
AAUAUAGAGCUGGUCUCAAAAUAAACAUGAGGAUCACCCAUGUAGGAUAUCAGCACGAUAAGUGCUGAGAAGGACAUCCAGCUC	16.3	18.4		
UCUGGUCGAGGAUAUGCAUUCGUGCUUCGGCACGUAAGGUCACAUGAGGAUCACCCAUGUAGAAGGCGACCAGA	19.6	35.9		
AAUUGGAUCCAGAAGGCAUGGACGACCCGUCAAAUUAACAUGAGGAUCACCCAUGUCAAAAGACAUGAGGAUAUGGAUCCUAAA			869	28.4
GUAACAUGAGGAUCACCCAUGUAUAGAACACUCAAUAGAUCUGAGGAUAUAGUAGAAUUUACAUACUAGAAGGCAGUGGGUACA			55.2	29.6
AGAUCUAGGACAGGAUAUACUGAUGGCUUCAUCGAAGAUGAAGCCAUCACAUGAGGAUCACCCAUGUAGAAGGGUCCUAGAUCA	14.5	14.9		
GGAUGACAUAGUCAUCUUUAACGAACAUGAGGAUCACCCAUGUAGGAUAUGCUACUCAACGAGUAGCAGAAGGACAUGUGUCUU	25.9	127		

Sequence	apparent Kd [1] [nM]	apparent Kd [2] [nM]	apparent Kd [3] [nM]	apparent Kd [4] [nM]
AGUAUGCACGCAGGAUAUACAUGAGGAUCACCCAUGUGGAACAGUGUAGUAUUAGUUGAUCCUCAGUAGAAGGGCGGUCGAAAU	82.5	55.6		
CUGCGCUAGGAGAAGGGCUAGAGUGUGAUAUAUUUGCCCGCGAGCACAUGAGGAUCACCCAUGUAGCAGGAUAUCCAAGCCGGU	6.86	16.5		
AGUAACAGAGGAUAUACUGUUUUAUGUGUUUAUUAUUUUAAACAUGAGGAUCACCCAUGUAGAAGGCUGAAUAA	49.7	40.4		
GCGGAGAUACAGAAGGGAUAAGCCCUGGGCUAGUCAGGAUAUGUACGACGCAUCGUACAUGAGGAUCACCCAUGUAGCCGCUUG			322	162
UUUUAACAUGAGGAUCACCCAUGUGAGGAUAUCGUAAUUUUUAUUAAUAUUAAUAAAACGAGAAGGCACAUUUU	96.6	81		
CAGCAUCAUGUAGGAUAUGCGUGGCGAAGCUAUGCAGAAGGACAUGAGGAUCACCCAUGUCUUACUGUGCGUACACAGUUGCUG	6.87	11.3		
UGUGUGUGUGCAGGAUAUUUAAGAAGAACAUGAGGAUCACCCAUGUGAGGAUCACCCAUGUAAAAGGAGAAGGGCAGUGUGUGU	754	728		
GUAUGACAAAGUCAUACCGCUUUGACAUGAGGAUCACCCAUGUAGGAUAUAUUAAUCAAAGAUUAAUAGAAGGACAUGUUUCUU	43.7	114		
AAGCAGUGUAAAUAAACUCAAAUACAUGAGGAUCACCCAUGUAAGGAUAUGCAGUGGAAUACACUGCAGAAGGUACAUCACUGC	15.1	22.6		
AAUUACAGAGGAUAUGCGCGGUAAAACAUGAGGAUCACCCAUGUGAUACCUGCAUGACCGGCAGAAGGCUGCGUUU	22.3	108		
GUGGCCCAGGCACAGGAUAUGUUUCUCGUAACAUGAGGAUCACCCAUGUGCCUAUGAGAUUUUUUGCAGAAGGGUGCACGCCACG			229	18.1
UCGUAUACACAAGGAUAUCGAUGGCUUGUAGAUGCUACAUGAGGAUCACCCAUGUUUUUAUAUUGUGAGAAGGUGUAGUGUCGU			141	221
GAGGCGCUAGCAGGAUAUGUACAUGAGGAUCACCCAUGUAAAUCUUUUUCUGGUGAAGCGCAAGUAUAGAAGGGCUAACGCUGG	9.07	18.8		
GCGCGAAGGUAGGAUAUCCAGGGAUCUUCCCGCGGAGAAGGACCCACAUGAGGAUCACCCAUGUGGUGAUCCUG	16.1	17.4		
AUCAGCUCGUCAGGAUAUACGUCACUGCGUCAGCAGUGUGGUAAGAUCACAUGAGGAUCACCCAUGUAGAAGGGACGAUCUGAU	12.8	309		
UUCAUCAAUGAAGGAUAUCUAUAUCCAACAUGAGGAUCACCCAUGUUGAGGAUCACCCAUGUAAAGGAGAAGGUUAAUAUAACU			35.9	31.4
CUGUAUGAUGUAGGAUAUACAAUAAUAUUGUUAGUAGAAGGACAUGAGGAUCACCCAUGUAAAUUAAUUUUAAUUAUUUUUGCG	47.2	36.6		
UUAACAUGAGGAUCACCCAUGUCGUGCAAGAUGAGUUCUGGUGAGGAUAUACAUGGUAAAGAACUGUAGAAGGCACUGGGUACA			290	139
AUGAGUAAAGCAGGAUAUCUAUUGUCUCUGUAACAUGAGGAUCACCCAUGUAGAGAAGGGCUUAGUCAUUCUCUUCGGAGUUGU	17.4	16.6		
CAUAUACAUGAGGAUCACCCAUGUUAGGAUAUGUUUUAACCGCGCGCAGGGUUAGUUGGCAGAAGGGAUCUGGG	31.4	39		
CAUAGUAAUUAGGAUAUCUGCCGGCUGAACCGAGGAGAAGGGAUUACAUGAGGAUCACCCAUGUGGUCCUAAGA	17	18.7		
UGUCGGAGCAGAGGAUAUUACAUGAGGAUCACCCAUGUAUGAACCAAUAGCCGGAAACAGCAAUGUAAGAAGGCUGCUCCGACA	4.64	6.88		
UUACCUUAUGAGAAGGCGGUCAUGAAACAUGAUCGAGGAUAUCAUGUAAACAUGAGGAUCACCCAUGUAUGGGUAUUAUGGUAU			142	27.3
CACGGACAUGAGGAUCACCCAUGUGAGGAUAUGCUCUACGAACGUUUUCCCACGAGAAGCAGAAGGCACAUUUC	78.2	135		
GUCUUGUCAGGAUAUCUUACAUAACAAUCGUAGUUACAAUUGGAGAAGGGACAUGAGGAUCACCCAUGUUAGCG	32.9	36		
UCAGGCUUCGAGAAGGACAUGAGGAUCACCCAUGUUAGUGUGAAGCAGCCGUGAGGCUGCAUCAUGUAGGAUAUCGGAGUCUGC	25.5	189		
AUCAGCUUGACAGGAUAUGCAUGUCAACGAAAGUUGACAAUCUUAAUAACAUGAGGAUCACCCAUGUAGAAGGGUCGAGCUGAU	17.4	19.9		
